≈ marks a conversion by molar mass, not a printed value.
How the values were obtained:
Cytochrome P450 2D6 = Cytochrome P450 2D6 (Homo sapiens, UniProt P10635); experiment: Inhibition of CYP2D6 in human liver microsomes using dextromethorphan as substrate by LC-MS/MS analysis in presence of NADPH; format: ADME
Plasma = experiment: Unbound plasma concentration in Harlan Sprague-Dawley rat model of AITC-induced flinching at 3 mg/kg, po at 1 hr; format: ADME, organism-based; details: in vivo
How it was run: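 Rats were given vehicle (2% HPMC/1% Tween-80) or compound orally at 1, 3, 10 or 30 mg/kg. After 1 h, 0.1% AITC was injected into one left ventral hind paw, and nocifensive flinching was recorded over the first minute. Unbound plasma concentration was measured at 1 h, n = 8 per dose. In vivo IC50/IC90 came from the exposure–response relationship across individual animals.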

[1] = target: D(3) dopamine receptor (Homo sapiens) (UniProt P35462); experiment: Displacement of [3H]methyl-spiperone from human recombinant dopamine D3 receptor expressed in CHO cells assessed as remaining radioligand binding at 10 uM after 60 mins by scintillation counting method relative to control; format: cell-based
Sequence of D(3) dopamine receptor (Homo sapiens) (P35462 whole entry): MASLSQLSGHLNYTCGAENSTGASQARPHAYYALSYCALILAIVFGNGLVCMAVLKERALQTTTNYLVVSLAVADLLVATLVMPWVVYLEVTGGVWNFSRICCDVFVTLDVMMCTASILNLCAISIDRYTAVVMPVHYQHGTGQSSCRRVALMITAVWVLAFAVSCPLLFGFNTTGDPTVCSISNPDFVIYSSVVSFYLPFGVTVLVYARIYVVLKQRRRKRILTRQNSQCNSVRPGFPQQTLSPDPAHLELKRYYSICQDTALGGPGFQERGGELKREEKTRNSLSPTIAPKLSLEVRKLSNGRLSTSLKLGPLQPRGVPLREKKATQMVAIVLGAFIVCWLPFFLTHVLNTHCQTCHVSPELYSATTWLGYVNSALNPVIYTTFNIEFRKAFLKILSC

[2] = target: Transient receptor potential cation channel subfamily A member 1 (Homo sapiens, UniProt O75762); experiment: Antagonist activity at human TRPA1 expressed in tetracycline-inducible T-REx expression system transfected CHO cells assessed as inhibition of AITC-induced 45Ca2+ uptake preincubated for 1 min followed by AITC addition measured after 12 mins; format: cell-based
Sequence of Transient receptor potential cation channel subfamily A member 1 (Homo sapiens, UniProt O75762) (O75762 whole entry): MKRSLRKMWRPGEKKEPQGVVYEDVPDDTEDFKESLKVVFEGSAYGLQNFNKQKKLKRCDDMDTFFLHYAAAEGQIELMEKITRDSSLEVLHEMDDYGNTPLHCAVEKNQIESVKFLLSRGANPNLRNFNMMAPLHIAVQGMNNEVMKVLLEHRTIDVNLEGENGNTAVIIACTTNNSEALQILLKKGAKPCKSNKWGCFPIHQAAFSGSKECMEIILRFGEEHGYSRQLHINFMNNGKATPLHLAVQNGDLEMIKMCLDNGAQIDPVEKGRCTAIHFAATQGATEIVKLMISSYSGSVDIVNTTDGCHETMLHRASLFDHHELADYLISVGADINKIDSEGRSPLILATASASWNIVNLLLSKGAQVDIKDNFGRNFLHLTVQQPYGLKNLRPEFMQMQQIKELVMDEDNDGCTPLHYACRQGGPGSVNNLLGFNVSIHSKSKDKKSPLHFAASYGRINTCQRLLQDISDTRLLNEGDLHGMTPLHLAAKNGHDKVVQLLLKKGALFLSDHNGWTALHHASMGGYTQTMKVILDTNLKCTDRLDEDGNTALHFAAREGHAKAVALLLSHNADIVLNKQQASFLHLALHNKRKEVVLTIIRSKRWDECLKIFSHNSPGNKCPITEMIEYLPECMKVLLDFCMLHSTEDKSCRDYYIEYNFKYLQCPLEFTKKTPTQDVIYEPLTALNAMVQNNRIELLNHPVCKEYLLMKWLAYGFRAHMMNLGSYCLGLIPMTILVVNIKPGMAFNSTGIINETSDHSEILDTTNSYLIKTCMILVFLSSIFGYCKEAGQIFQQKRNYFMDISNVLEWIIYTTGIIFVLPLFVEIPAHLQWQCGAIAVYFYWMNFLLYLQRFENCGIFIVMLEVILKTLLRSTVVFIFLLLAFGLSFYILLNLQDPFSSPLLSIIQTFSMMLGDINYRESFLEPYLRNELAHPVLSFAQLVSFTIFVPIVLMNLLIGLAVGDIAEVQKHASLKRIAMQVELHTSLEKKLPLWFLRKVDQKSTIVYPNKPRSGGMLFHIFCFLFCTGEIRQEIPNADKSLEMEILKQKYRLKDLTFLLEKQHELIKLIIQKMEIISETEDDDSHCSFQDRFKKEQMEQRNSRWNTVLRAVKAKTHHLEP

[3] = target: 5-hydroxytryptamine receptor 5A (Homo sapiens) (UniProt P47898); experiment: Displacement of [3H]LSD from human recombinant 5HT5A receptor expressed in HEK293 cells assessed as remaining radioligand binding at 10 uM after 120 mins by scintillation counting method relative to control; format: cell-based
Sequence of 5-hydroxytryptamine receptor 5A (Homo sapiens) (P47898 whole entry): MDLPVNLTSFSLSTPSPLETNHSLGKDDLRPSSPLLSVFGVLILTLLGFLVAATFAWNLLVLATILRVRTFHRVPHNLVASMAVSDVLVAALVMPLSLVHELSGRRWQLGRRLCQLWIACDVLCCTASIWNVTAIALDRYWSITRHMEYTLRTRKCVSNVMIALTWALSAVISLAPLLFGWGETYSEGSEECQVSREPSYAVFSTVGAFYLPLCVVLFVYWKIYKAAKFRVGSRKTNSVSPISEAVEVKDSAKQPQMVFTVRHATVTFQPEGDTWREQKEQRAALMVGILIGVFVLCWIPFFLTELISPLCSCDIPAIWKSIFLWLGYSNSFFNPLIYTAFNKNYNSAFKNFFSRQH

[4] = target: C-C chemokine receptor type 2 (Homo sapiens) (UniProt P41597); experiment: Displacement of [125I]MCP-1 from human recombinant CCR2 expressed in HEK293 cells assessed as remaining radioligand binding at 10 uM after 60 mins by scintillation counting method relative to control; format: cell-based
Sequence of C-C chemokine receptor type 2 (Homo sapiens) (P41597 whole entry, looked up): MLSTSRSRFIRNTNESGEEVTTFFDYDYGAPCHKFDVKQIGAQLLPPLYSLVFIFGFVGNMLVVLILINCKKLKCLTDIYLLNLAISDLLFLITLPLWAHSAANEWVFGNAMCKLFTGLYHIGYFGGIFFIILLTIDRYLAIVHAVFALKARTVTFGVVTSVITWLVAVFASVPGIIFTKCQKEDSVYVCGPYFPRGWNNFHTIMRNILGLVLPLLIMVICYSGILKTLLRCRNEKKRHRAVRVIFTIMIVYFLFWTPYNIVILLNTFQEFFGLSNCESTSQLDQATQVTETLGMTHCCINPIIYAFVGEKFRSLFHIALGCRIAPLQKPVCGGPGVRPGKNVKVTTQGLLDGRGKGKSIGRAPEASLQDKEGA

Rattus norvegicus [5] = experiment: fCmax in rat at 30 mg/kg, po; format: ADME, organism-based; details: in vivo
How it was run: (§1)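 Rats dosed orally at 30 mg/kg, or 10 mg/kg for one analogue, in 1% Tween 80/2% HPMC/97% water with methanesulfonic acid, pH 2.2.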

[6] = Half life in rat at 30 mg/kg, po; format: ADME, organism-based; details: in vivo; how it was run: as §1
[7] = target: Muscarinic acetylcholine receptor M4 (Homo sapiens) (UniProt P08173); experiment: Displacement of [3H]4-DAMP from human recombinant muscarinic M4 receptor expressed in CHO cells assessed as remaining radioligand binding at 10 uM after 60 mins by scintillation counting method relative to control; format: cell-based
Sequence of Muscarinic acetylcholine receptor M4 (Homo sapiens) (P08173 whole entry): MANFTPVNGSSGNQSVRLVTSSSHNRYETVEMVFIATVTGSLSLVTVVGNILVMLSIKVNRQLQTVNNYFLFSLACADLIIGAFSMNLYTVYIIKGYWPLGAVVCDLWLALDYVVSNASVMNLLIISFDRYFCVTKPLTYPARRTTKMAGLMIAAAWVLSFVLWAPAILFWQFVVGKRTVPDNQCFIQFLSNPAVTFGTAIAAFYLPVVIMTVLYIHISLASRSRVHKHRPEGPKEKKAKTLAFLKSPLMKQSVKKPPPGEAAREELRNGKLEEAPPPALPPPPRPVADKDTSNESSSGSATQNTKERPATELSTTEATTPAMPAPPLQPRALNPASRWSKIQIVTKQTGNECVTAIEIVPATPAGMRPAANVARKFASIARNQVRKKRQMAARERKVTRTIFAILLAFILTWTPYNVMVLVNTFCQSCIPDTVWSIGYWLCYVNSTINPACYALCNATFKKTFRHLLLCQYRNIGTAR

[8] = target: D(1A) dopamine receptor (Homo sapiens) (UniProt P21728); experiment: Displacement of [3H]SCH-23390 from human recombinant dopamine D1 receptor expressed in CHO cells assessed as remaining radioligand binding at 10 uM after 60 mins by scintillation counting method relative to control; format: cell-based
[9] = Ratio of fCmax in rat at 30 mg/kg, po to IC50 for rat TRPA1 expressed in tetracycline-inducible T-REx expression system transfected CHO cells by 45Ca2+ uptake assay
[10] = target: 5-hydroxytryptamine receptor 2A (Homo sapiens) (UniProt P28223); experiment: Displacement of [3H]ketanserin from human recombinant 5HT2A receptor expressed in HEK293 cells assessed as remaining radioligand binding at 10 uM after 60 mins by scintillation counting method relative to control; format: cell-based
Sequence of 5-hydroxytryptamine receptor 2A (Homo sapiens) (P28223 whole entry): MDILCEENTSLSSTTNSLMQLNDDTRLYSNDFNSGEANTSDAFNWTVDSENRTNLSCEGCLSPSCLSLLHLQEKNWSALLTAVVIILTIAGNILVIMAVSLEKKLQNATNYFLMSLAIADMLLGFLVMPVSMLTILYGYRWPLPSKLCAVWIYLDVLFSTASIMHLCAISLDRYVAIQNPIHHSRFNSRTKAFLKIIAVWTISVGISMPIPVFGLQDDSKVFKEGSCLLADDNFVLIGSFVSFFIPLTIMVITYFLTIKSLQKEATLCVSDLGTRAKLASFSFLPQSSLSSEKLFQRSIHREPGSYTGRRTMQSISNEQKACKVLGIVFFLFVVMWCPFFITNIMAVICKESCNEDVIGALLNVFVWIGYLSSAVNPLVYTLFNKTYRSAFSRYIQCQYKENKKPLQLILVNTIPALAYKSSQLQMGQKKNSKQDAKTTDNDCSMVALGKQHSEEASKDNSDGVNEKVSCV

[11] = target: Adenosine receptor A3 (Homo sapiens) (UniProt P0DMS8); experiment: Displacement of [125I]AB-MECA from human recombinant adenosine A3 receptor expressed in HEK293 cells assessed as remaining radioligand binding at 10 uM after 120 mins by scintillation counting method relative to control; format: cell-based
Sequence of Adenosine receptor A3 (Homo sapiens) (P0DMS8 whole entry): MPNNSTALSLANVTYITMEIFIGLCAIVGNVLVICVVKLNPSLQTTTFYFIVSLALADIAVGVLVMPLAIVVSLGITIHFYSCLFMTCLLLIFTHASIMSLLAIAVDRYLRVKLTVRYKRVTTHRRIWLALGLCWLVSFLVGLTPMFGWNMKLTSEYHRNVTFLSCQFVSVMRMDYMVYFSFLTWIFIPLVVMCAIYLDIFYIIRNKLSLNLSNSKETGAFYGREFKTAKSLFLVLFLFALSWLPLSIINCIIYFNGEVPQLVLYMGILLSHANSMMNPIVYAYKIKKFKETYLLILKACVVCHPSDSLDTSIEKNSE

[12] = target: Alpha-1A adrenergic receptor (Homo sapiens) (UniProt P35348); experiment: Displacement of [3H]prazosin from human recombinant adrenergic alpha1A expressed in CHO cells assessed as remaining radioligand binding at 10 uM after 60 mins by scintillation counting method relative to control; format: cell-based
Sequence of Alpha-1A adrenergic receptor (Homo sapiens) (P35348 whole entry): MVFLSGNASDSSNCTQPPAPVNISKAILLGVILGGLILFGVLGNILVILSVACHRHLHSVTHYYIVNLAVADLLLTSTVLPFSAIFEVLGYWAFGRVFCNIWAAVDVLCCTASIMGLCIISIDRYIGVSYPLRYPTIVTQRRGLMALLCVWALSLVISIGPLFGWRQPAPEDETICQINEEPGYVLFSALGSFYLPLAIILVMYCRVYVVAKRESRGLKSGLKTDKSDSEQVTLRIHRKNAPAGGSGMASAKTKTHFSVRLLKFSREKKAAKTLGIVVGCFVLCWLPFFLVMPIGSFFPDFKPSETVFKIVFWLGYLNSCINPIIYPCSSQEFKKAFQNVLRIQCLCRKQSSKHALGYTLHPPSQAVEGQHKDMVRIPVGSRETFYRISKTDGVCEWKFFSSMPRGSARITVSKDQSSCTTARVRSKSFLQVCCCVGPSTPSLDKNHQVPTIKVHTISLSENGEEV

Rattus norvegicus [13] = species: Rattus norvegicus; experiment: Displacement of [3H]PK-11195 from benzodiazepine receptor in rat heart assessed as remaining radioligand binding at 10 uM after 15 mins by scintillation counting method relative to control
[14] = target: Beta-1 adrenergic receptor (Homo sapiens) (UniProt P08588); experiment: Displacement of (-)-[3H]CGP-12177 from human recombinant adrenergic beta1 receptor expressed in HEK293 cells assessed as remaining radioligand binding at 10 uM after 60 mins by scintillation counting method relative to control; format: cell-based
Sequence of Beta-1 adrenergic receptor (Homo sapiens) (P08588 whole entry, looked up): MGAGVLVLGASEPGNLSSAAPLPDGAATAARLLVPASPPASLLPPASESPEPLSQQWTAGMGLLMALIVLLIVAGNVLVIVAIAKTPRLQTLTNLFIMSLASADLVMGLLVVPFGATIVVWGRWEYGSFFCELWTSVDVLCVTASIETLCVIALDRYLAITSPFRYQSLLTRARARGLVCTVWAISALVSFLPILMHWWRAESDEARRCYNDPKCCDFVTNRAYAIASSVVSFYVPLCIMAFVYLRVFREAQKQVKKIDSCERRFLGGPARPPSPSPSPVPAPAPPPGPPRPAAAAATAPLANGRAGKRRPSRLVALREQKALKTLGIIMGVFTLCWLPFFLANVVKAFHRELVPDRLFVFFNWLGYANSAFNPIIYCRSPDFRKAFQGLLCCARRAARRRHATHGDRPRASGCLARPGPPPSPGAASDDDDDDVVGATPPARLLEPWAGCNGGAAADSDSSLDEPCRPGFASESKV

[15] = Solubility of compound in simulated intestinal fluid; format: ADME
[16] = Ratio of unbound plasma concentration in Harlan Sprague-Dawley rat model of AITC-induced flinching at 10 mg/kg, po to IC50 for rat TRPA1 expressed in tetracycline-inducible T-REx expression system transfected CHO cells by 45Ca2+ uptake assay; format: ADME, organism-based; details: in vivo
How it was run: (§2)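 Rats dosed orally at 1, 3, 10 or 30 mg/kg in 2% HPMC/1% Tween-80 vehicle. After 1 h, unbound plasma concentration measured (n = 8 per dose), intraplantar AITC (0.1%) given and flinching scored over the first minute. Unbound concentration divided by in vitro rat TRPA1 45Ca2+ IC50.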

[17] = target: Transient receptor potential cation channel subfamily A member 1 (Rattus norvegicus, UniProt Q6RI86); experiment: Antagonist activity at rat TRPA1 expressed in tetracycline-inducible T-REx expression system transfected CHO cells assessed as inhibition of methylglyoxal-induced 45Ca2+ uptake preincubated for 10 mins followed by methylglyoxal addition measured after 3 mins by TopCount microplate scintillator counting method; format: cell-based
How it was run: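 Compound given 10 min at RT in HBSS/1 mM HEPES/0.1 mg/mL BSA, final 2.0 nM–40 μM (1:3 steps); then methylglyoxal (final 2.74 mM) plus 45Ca2+ (final 10 μCi/mL) in Ham's F-12/15 mM HEPES/0.1% BSA, 3 min at RT. Cells washed three times, then scintillation counted. MG uptake = 100%, no-agonist buffer = 0%. Four-parameter fit gives IC50.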

[18] = Apparent intrinsic clearance in rat liver microsomes; format: ADME; details: read-out: CLH(app)
[19] = target: 5-hydroxytryptamine receptor 2B (Homo sapiens) (UniProt P41595); experiment: Displacement of [3H]mesulergine from human recombinant 5HT2B receptor expressed in CHO cells assessed as remaining radioligand binding at 10 uM after 60 mins by scintillation counting method relative to control; format: cell-based
Sequence of 5-hydroxytryptamine receptor 2B (Homo sapiens) (P41595 whole entry): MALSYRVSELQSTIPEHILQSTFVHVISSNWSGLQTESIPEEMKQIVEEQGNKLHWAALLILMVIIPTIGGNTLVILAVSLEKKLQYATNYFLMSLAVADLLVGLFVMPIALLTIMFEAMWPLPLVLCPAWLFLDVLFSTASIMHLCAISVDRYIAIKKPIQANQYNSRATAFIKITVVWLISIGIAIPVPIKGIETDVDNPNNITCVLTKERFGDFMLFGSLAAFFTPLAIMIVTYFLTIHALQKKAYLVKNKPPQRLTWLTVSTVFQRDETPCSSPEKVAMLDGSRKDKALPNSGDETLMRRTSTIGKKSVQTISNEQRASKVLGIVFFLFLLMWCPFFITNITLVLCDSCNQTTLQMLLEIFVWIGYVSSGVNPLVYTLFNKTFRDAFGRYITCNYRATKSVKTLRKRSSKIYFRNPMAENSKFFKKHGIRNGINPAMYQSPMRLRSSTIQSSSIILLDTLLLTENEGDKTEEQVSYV

[20] = Ratio of unbound plasma concentration in Harlan Sprague-Dawley rat model of AITC-induced flinching at 3 mg/kg, po to IC50 for rat TRPA1 expressed in tetracycline-inducible T-REx expression system transfected CHO cells by 45Ca2+ uptake assay; format: ADME, organism-based; details: in vivo; how it was run: as §2
Cavia porcellus = species: Cavia porcellus; experiment: Displacement of [3H]NBTI from adenosine transporter in guinea pig cerebral cortex assessed as remaining radioligand binding at 10 uM after 30 mins by scintillation counting method relative to control; format: tissue-based
[21] = target: Sodium-dependent noradrenaline transporter (Homo sapiens) (UniProt P23975); experiment: Displacement of [3H]nisoxetine from human recombinant norepinephrine transporter expressed in CHO cells assessed as remaining radioligand binding at 10 uM after 120 mins by scintillation counting method relative to control; format: cell-based

IC50 (Cytochrome P450 2D6): > 27 µM
Cp(f) (Plasma): 0.19 µM
Activity [1]: > 77%
IC50 [2]: 131 nM
Activity [3]: > 77%
Activity [4]: > 77%
fCmax (Rattus norvegicus [5]): 2.2 µM
half-life [6]: 168 min
Activity [7]: > 77%
Activity [8]: > 77%
Activity [10]: > 77%
Activity [11]: > 77%
Activity [12]: > 77%
Activity (Rattus norvegicus [13]): > 77%
Activity [14]: > 77%
solubility [15]: 248 µM (≈ 92 µg/mL)
Ratio [16]: 8.2
IC50 [17]: 19 nM
microsomal CLint [18]: 41 µL/min/mg
Activity [19]: > 77%
Ratio [20]: 2.7
Activity (Cavia porcellus): > 77%
Activity [21]: > 77%
Structure (SMILES): Cn1cnc2ncn(Cc3nc(CCc4ccc(Cl)cc4)no3)c(=O)c21
Ratio [9]: 31

Source: ChEMBL document CHEMBL3784976 (J Med Chem, 2016)
